Source: ChEMBL document CHEMBL3045897, “Bioactivity of compounds from Acmella oleracea against Tuta absoluta (Meyrick) (Lepidoptera: Gelechiidae) and selectivity to two non-target species” (Pest Manag Sci, 2012)

Assays:
Tetragonisca angustula = test: Contact toxicity against adult Tetragonisca angustula assessed as mortality after 24 hr; type: organism-based; details: in vivo, topical_or_ocular
In short: (§1)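 Topical application of 0.5 µL test solution in acetone per insect; controls got 0.5 µL acetone alone. Insects were held singly with food in small petri dishes at 25 ± 0.5 °C, 75±5% RH and a 12 h photoperiod. Mortality (dead or motionless insects) was scored at 24 h.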

Solenopsis saevissima = test: Contact toxicity against adult Solenopsis saevissima assessed as mortality after 24 hr; type: organism-based; details: in vivo, topical_or_ocular; in short: as §1
Tuta absoluta [1] = test: Contact toxicity against second-instar larvae of Tuta absoluta assessed as mortality after 24 hr; type: functional; in short: as §1
[2] = Contact toxicity against adult Solenopsis saevissima assessed as mortality at contact LD80 for second-instar larvae of Tuta absoluta measured after 24 hr; type: organism-based; details: in vivo, topical or ocular
[3] = Contact toxicity against adult Tetragonisca angustula assessed as mortality at contact LD80 for second-instar larvae of Tuta absoluta measured after 24 hr; type: organism-based; details: in vivo, topical or ocular
[4] = Selectivity ratio of LD50 for adult Tetragonisca angustula to LD50 for second-instar larvae of Tuta absoluta
In short: (§2)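 Test solutions in acetone were applied topically at 0.5 µL per insect, with acetone alone as control. Insects were then held individually in petri dishes with food at 25 ± 0.5 °C, 75±5% RH and a 12 h photoperiod. Mortality (dead or motionless) was scored at 24 h. LD50 values came from probit analysis of dose–mortality data for each species, and SLR50 was computed from these LD50 values.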

[5] = Selectivity ratio of LD50 for adult Solenopsis saevissima to LD50 for second-instar larvae of Tuta absoluta; in short: as §2
Tuta absoluta [6] = test: Ratio of permethrin LD50 to compound LD50 for second-instar larvae of Tuta absoluta assessed as mortality after 24 hr; type: functional

Row | Structure (SMILES) | LD80 (Tetragonisca angustula) [µg/mg] | LD80 (Solenopsis saevissima) [µg/mg] | LD50 (Tuta absoluta [1]) [µg/mg] | LD80 (Tuta absoluta [1]) [µg/mg] | mortality at 24 h [2] [%] | LD50 (Tetragonisca angustula) [µg/mg] | mortality at 24 h [3] [%] | LD50 (Solenopsis saevissima) [µg/mg] | Ratio [4] | Ratio [5] | Ratio (Tuta absoluta [6])
1 | C#CC#CCCCC/C=C/C(=O)NCC(C)C | 2.02 | 2.22 | – | – | – | – | – | – | – | – | –
2 | C#CC#CCCCC/C=C/C(=O)NC[C@H](C)CC | 2.26 | 4.4 | 0.81 | 1.76 | 55 | 1.1 | 59 | 1.33 | 1.35 | 1.64 | –
3 | CC1(C)C(C=C(Cl)Cl)C1C(=O)OCc1cccc(Oc2ccccc2)c1 (stereo not drawn) [PERMETHRIN] | 0.002 | 1.458 | 0.71 | 2.57 | 100 | 0.0003 | 100 | 0.046 | 0.065 | 0.00042 | –
4 | C/C=C/C=C\CC/C=C/C(=O)NCC(C)C [Spilanthol] | 0.81 | 1.12 | 0.13 | 0.56 | 68 | 0.35 | 58 | 0.18 | 2.69 | 1.38 | 5
